Measurements reported in ChEMBL document CHEMBL5247673, “Discovery of Small Molecules Targeting the Frameshifting Element RNA in SARS-CoV-2 Viral Genome” (ACS Med Chem Lett, 2023).

Columns and labels:
[1] = (§1) Inhibition of programmed -1 ribosomal frameshifting in human MCF7 cells harboring pCherryGFP-CoV2-WT plasmid assessed as inhibition of GFP expression incubated for 30 mins by fluorescence microscopic analysis; type: functional, cell-based; conditions: MCF7, 0.5 h
Procedure, shortened: (§2)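 MCF-7 cells were treated with compound at various concentrations and transfected with an mCherry–FSE–GFP reporter: WT, a stop-codon negative control, or an in-frame no-FSE plasmid. GFP expression was the read-out, compared with a DMSO (0 μM) control. Data are mean ± SD of three independent experiments.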

[2] = Inhibition of programmed -1 ribosomal frameshifting in human MCF7 cells harboring pCherryGFP-CoV2-WT plasmid assessed as inhibition of GFP expression at 50 uM incubated for 30 mins by fluorescence microscopic analysis; type: functional; conditions: MCF7, 0.5 h; procedure, shortened: as §2
MCF7 = assay: as §1; type: functional, cell-based; procedure, shortened: as §2

**Q.** With `CCNCC1CCN(c2c(F)cc3c(=O)c(C(=O)O)cn(CC)c3c2F)C1` (stereo not drawn) [MERAFLOXACIN] as the compound, how does the IC50 [1] read?
**A.** The IC50 was 33.5 µM.

**Q.** With `COc1ccc(-c2nc(NCCN3CCOCC3)c3cc(OC)ccc3n2)cc1` as the compound, how does the inhibition at 50 µM [2] read?
**A.** The inhibition at 50 µM was 50%.

**Q.** For `COc1ccc(-c2nc(NCCN3CCOCC3)c3ccccc3n2)cc1`, which inhibition (MCF7) is on record?
**A.** Its inhibition is “Dose-Dependent Effect”.
